Assay outcomes: PubChem BioAssay, several laboratories
Shown is part of a subset that was picked to be rich in hits.
CHOP UPR activ – activators of apoptotic arm of unfolded protein response (CHOP); CHO-CHOP luciferase reporter, UPR activation, luminescence; percent of tunicamycin response over DMSO baseline; activation, % at 10 µM; actives 0.34% (n = 330,000); AID 449763;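 active means at 10 µM dose, activation of 40% or more, normalized to positive control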;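 further: 100% = tunicamycin at 10 µg/mL and 0% = DMSO alone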
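Dosing – one dose, 10 µM in 0.5% DMSO · System – CHO-CHOP cells, stable luciferase reporter of PERK-eIF2a-CHOP signalling · Input – 500 cells/well · Control set – tunicamycin 10 µg/mL final as positive, DMSO-only wells as negative · Timing – 6 h compound treatment, 37 °C · Measure – % activation vs tunicamycin · Technique – luminescence read with Steady-Glo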
CHOP inh – blocks CHOP induction under ER stress | inhibition, % at 10 µM | actives 3.8% (n = 220,000) | CHO-K1 CHOP-promoter luciferase, tunicamycin-induced, 15-18 h | AID 2732;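 active means compounds that reduced the stress-induced luciferase reporter signal by more than about 70% of percent inhibition, limit read from the data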;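 further: 0% = tunicamycin plus vehicle and 100% = wells without tunicamycin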
VLA-4 inh – inhibition in a human VLA-4 binding assay; P13612; VLA-4 expressing cells, ligand binding flow cytometry; inhibition, % (about 7 µM as worked out from the volumes in the protocol); actives 0.2% (n = 330,000); in the data active means inhibition above about 50%
B2AR ag – activates human beta-2 adrenergic receptor causing internalization; AID 504454; Am2.2-beta2AR cells, FAP receptor internalization, flow cytometry; actives 0.43% (n = 340,000); response, % (concentration not given with the values);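 active means response above a set limit, near 3 SD of response in nonfluorescent compounds, cut at about 42% in these data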
Target sequence (P07550 whole entry, looked up): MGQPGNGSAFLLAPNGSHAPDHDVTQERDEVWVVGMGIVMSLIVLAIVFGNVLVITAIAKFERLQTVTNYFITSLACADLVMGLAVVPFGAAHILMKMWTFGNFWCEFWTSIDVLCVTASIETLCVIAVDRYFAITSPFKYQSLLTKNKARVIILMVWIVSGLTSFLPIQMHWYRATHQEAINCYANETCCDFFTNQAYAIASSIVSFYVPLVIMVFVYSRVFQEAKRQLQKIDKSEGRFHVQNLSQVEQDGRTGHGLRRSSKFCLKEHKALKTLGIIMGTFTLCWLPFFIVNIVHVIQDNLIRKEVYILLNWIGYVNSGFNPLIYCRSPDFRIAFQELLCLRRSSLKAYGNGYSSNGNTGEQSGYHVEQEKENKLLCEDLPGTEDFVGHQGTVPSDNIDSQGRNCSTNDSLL
UPR XBP1 act – activators of adaptive arm of unfolded protein response (XBP1); CHO-XBP1 luciferase reporter, IRE1-XBP1 UPR activation, luminescence; percent of tunicamycin response, DMSO as zero; activation, % at 20 µM; actives 0.33% (n = 330,000);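 active means versus positive control, 20 µM dose yields 30% or more activation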;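 further: 100% = tunicamycin at 10 µg/mL and 0% = DMSO only wells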
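assay system = CHO-XBP1 luciferase reporter cells | amount = 1000 cells/well | buffer or medium = F12 plus 10% FBS | compound dosing = single point, 20 µM final compound, 1% DMSO | incubation = 16-18 h cell attachment at 37 °C, then 6 h compound exposure | detection = Steady-Glo luminescence read | controls = tunicamycin 10 µg/mL and vehicle-only wells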
CHOP inh conf – confirmation of CHOP induction inhibitors | shares compounds with CHOP inh | CHO-CHOP promoter luciferase reporter, tunicamycin-induced, luminescence | inhibition, % at 10 µM | actives 45% (n = 2,100) | AID 504437;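 active means mean of three repeat readings of reporter signal inhibition above a set limit, cut at about 70% in these data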;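 further: 0% = tunicamycin plus vehicle and 100% = wells lacking tunicamycin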
* hit, by the source's call; . = no result given.

SMILES | CHOP UPR activ | CHOP inh | VLA-4 inh | B2AR ag | UPR XBP1 act | CHOP inh conf
CCn1cc(C(=O)NCCC(C)C)c(=O)c2cc(F)c(N3CCN(C(=O)c4ccco4)CC3)cc21 | 8.0 | . | 5.3 | 10.2 | -0.1 | .
CCC(=O)Nc1nnc(SCC(=O)NC2CCCC2)s1 | -0.7 | . | 6.7 | 4.4 | -3.8 | .
O=C(Nc1ccc(-c2cc3ccccc3oc2=O)c(Cl)c1)c1cccnc1 | -0.9 | 33.0 | -1.3 | -0.2 | 1.0 | .
Cc1ccc(C(=O)Nc2nc3nc(-c4ccccc4)cc(=O)n3[nH]2)cc1 | -3.0 | 63.0 | 12.0 | -14.9 | 3.4 | .
C/C(=N\NC(=S)NCc1ccccc1)c1ccccc1 | 1.4 | 44.3 | 3.8 | -0.5 | 4.2 | .
Cc1cc(Cl)n2c(nc3cc(F)c(F)cc32)c1C#N | . | 105.3* | . | 112.8* | . | 123.6*
CCCCn1c(SCc2nc(N)nc(N3CCCCC3)n2)nc2c1c(=O)n(C)c(=O)n2C | -1.1 | 98.0* | -0.9 | -5.4 | 0.5 | 19.5
COc1ccc(Cl)cc1C(=O)Nn1c(C)nc2ccccc2c1=O | 0.0 | 9.4 | 6.1 | -17.2 | 3.2 | .
O=C(O)c1ccccc1N=Cc1c(O)n(-c2nccs2)c(=O)c2ccccc12 | 3.7 | 1.8 | -2.2 | -1.2 | -1.4 | .
Cc1ccnc(NS(=O)(=O)c2ccc(NC(=O)C3CCCCC3)cc2)n1 | 0.6 | 27.4 | 1.4 | -2.4 | -1.7 | .
COc1ccc(-c2n[nH]c(C)c2-c2cnn(-c3ccccc3)c2)c(O)c1C | 1.6 | 98.6* | 0.1 | 8.4 | 0.6 | 2.9
CC(C)(C)C(=O)Cn1c(=N)n(Cc2ccccc2)c2ccccc21 | -2.7 | 41.5 | 5.4 | -1.8 | -5.6 | .
CCOC(=O)c1c(NC(=O)C2=C(C)NC(=S)NC2c2ccc(CC)cc2)sc(C)c1C (stereo not drawn) | 0.2 | 97.2* | -9.7 | . | 2.6 | 57.1
Cc1cccc(NC(=O)C2(C)CC3c4ccccc4C2c2ccccc23)c1 (stereo not drawn) | 2.2 | 102.8* | 3.1 | -0.8 | 2.4 | -9.2
CCOc1ccc(N=Nc2ccc(O)c3ncccc23)cc1 | 14.7 | . | 23.2 | 22.7 | 2.6 | .
O=C(CC(NC(=O)c1ccccc1)c1ccccc1)Nc1cccc2ccccc12 (stereo not drawn) | -1.1 | 103.7* | 22.2 | 2.1 | -0.6 | 1.3
Cc1ccc(-n2cc(CNCCCn3ccnc3C)c(-c3ccc(F)cc3)n2)cc1 | 0.8 | -22.7 | 22.5 | 21.4 | 2.0 | .
Cc1ccc(-n2c(C)cc3c2CC(C)(C)CC3=O)cc1C | -0.5 | 105.3* | 8.2 | 8.5 | 0.9 | 37.7
Cc1cccc(C)c1N(CC(O)Cn1c2ccccc2c2ccccc21)S(C)(=O)=O (stereo not drawn) | 3.5 | 43.1 | 4.2 | 3.2 | 3.1 | .
CC1CN(S(=O)(=O)c2cccc(C(=O)OC/C(O)=C(\C#N)c3nc4ccccc4[nH]3)c2)CC(C)O1 (stereo not drawn) | 1.5 | 105.8* | 12.7 | 18.2 | -0.6 | 29.0
CC1=C(C)C(=O)C(N2CCOCC2)=CC1=O | . | -6.0 | . | 1.4 | . | .
O=c1[nH]c2cc3c(cc2cc1C(c1nnnn1Cc1ccccc1)N1CCCCCC1)OCCO3 (stereo not drawn) | 1.4 | 101.0* | 4.1 | -2.8 | 0.7 | 28.8
Nc1nnnn1/N=C/c1cccc(OCc2ccccc2Cl)c1 | 4.7 | 104.2* | -19.5 | 1.9 | 0.0 | 51.1
CCOc1ccc2nc(NCCNC(=O)Nc3cccc(C)c3)c(C#N)cc2c1 | 1.3 | 102.9* | -19.6 | -0.6 | 16.6 | 23.3
COc1cc(-n2nnnc2SCC(=O)N2CCN(c3ccc(F)cc3)CC2)c(OC)cc1Cl | . | 98.3* | . | 8.5 | . | 49.3
SMILES | CHOP UPR activ | CHOP inh | VLA-4 inh | B2AR ag | UPR XBP1 act | CHOP inh conf
NS(=O)(=O)c1ccc(N2N=C(c3ccccc3)CC2c2ccc(F)cc2)cc1 (stereo not drawn) | -2.4 | 104.7* | -4.9 | -1.4 | -0.4 | -25.6
O=CNC1c2ccccc2CCc2ccccc21 | . | . | . | -0.9 | . | .
Nn1c(SCc2nc3ccccc3[nH]2)nnc1-c1ccccc1 | -0.1 | 20.4 | 35.5 | -4.5 | 0.1 | .
CC(C)CCn1c(SCc2ccc(Cl)cc2)nc2c1c(=O)[nH]c(=O)n2C | 0.5 | 96.5* | 4.1 | -10.1 | 17.7 | 93.2*
O=S(=O)(NC1CCN(S(=O)(=O)c2ccc3c(c2)OCCO3)C1)c1c(F)cccc1F (stereo not drawn) | -0.4 | . | 0.1 | 1.8 | -0.9 | .
CC(=O)Nc1ccc(NC2=Nc3ccccc3N3C2=Nc2c(c(C)nn2-c2ccccc2)C3c2ccccc2)cc1 (stereo not drawn) | -3.3 | 106.0* | -7.6 | 5.0 | -4.3 | 119.2*
Cc1ccc(OCc2cc(C(=O)N3CCN(CC(=O)NC(C)C)CC3)no2)cn1 | 0.6 | . | 3.3 | -2.5 | -3.0 | .
CCN(CC(=O)Nc1ccccc1OC)C(=O)CN1C(=O)NC(C)(c2ccc3ccccc3c2)C1=O (stereo not drawn) | . | . | . | -1.3 | . | .
Cc1csc(NC(=O)Cc2coc3cc(C)c(C(C)C)cc23)n1 | -1.3 | 99.4* | 9.4 | -2.5 | -3.0 | 41.5
Cc1cc(=O)n2c(C(=O)Nc3ccc(C)c(C)c3)c(C(=O)Nc3ccccc3)sc2n1 | 2.4 | 97.2* | -8.6 | -3.9 | -0.1 | 25.5
O=C(On1c(-c2ccccc2)nc2ccccc2c1=O)c1ccco1 | -0.7 | 104.5* | -13.2 | 2.1 | -2.2 | 116.3*
O=C(CCN1C(=O)/C(=C/C=C/c2ccccc2)SC1=S)Nc1cccnc1 | 23.3 | 102.1* | -16.6 | -0.3 | 17.8 | 30.4
O=C(CSc1nccc(=O)[nH]1)Nc1cc(C(F)(F)F)ccc1N1CCOCC1 | 1.4 | . | 0.9 | 2.9 | 3.7 | .
COCc1nnc(NC(=O)CCN2C(=O)c3ccccc3C2=O)s1 | -2.6 | 99.0* | 3.0 | 9.1 | 0.6 | 9.8
CC(=O)Nc1cccc(C(=O)/C=C/c2ccc(N(C)C)cc2)c1 | 2.7 | -19.0 | -69.8 | 2.5 | -0.9 | .
CCOc1ccc(N2C(=O)C3C4C=CC([C@H]5CC45)[C@@H]3C2=O)cc1 (stereo partly drawn) | 0.4 | . | 6.5 | -3.8 | -2.0 | .
COc1cc(C)nc(OCCNC(=O)COc2ccc(Cl)cc2C)n1 | -1.5 | 29.5 | -12.6 | -11.8 | -1.2 | .
CCc1ccc(OCc2n[nH]c(=S)n2Cc2ccccc2)cc1 | 0.2 | 3.7 | 1.1 | 2.5 | -0.7 | .
COc1c(C(=O)Nc2ccc3[nH]c(=O)[nH]c3c2)cc2ccccc2c1Br | -0.5 | 99.5* | -2.1 | -6.0 | -3.1 | -15.2
Cc1ccc(/C=N/n2c(C3CCCCC3)n[nH]c2=S)s1 | 2.7 | 104.8* | -5.5 | -2.2 | 0.8 | 95.6*
Cc1c(C(=O)NNC(=O)c2cccnc2)cccc1[N+](=O)[O-] | -0.7 | . | 10.8 | 2.4 | -2.5 | .
Cc1ccc(C(=O)NNC(=O)CSc2nnc3c(n2)[nH]c2ccc(C)cc23)cc1 | -1.3 | 104.2* | 16.2 | 3.4 | -0.8 | 12.7
COc1ccc(N(CC(=O)NCCSC2CCCCC2)S(=O)(=O)c2ccccc2)cc1OC | -0.1 | . | 2.4 | 5.0 | -2.7 | .
